From ChEMBL document CHEMBL5107963, “Design, synthesis and anti-mycobacterial evaluation of imidazo[1,2-a]pyridine analogues” (RSC Med Chem, 2022)
Converted amounts (≈) assume the structure as drawn.

Tested on: Mycobacterium tuberculosis
Assay: Anti-mycobacterial activity against Mycobacterium tuberculosis H37Rv incubated for 5 days by alamar blue assay
Format: functional
Details: 120 h, time 5 day
Procedure, shortened: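 Inoculum from Löwenstein-Jensen culture suspended in Middlebrook 7H9 broth with 0.2% glycerol and 10% OADC, diluted 1:20. Compounds serially diluted in 7H9, final 100 to 0.4 µg/ml. Sealed plates incubated 37°C for 5 days, then Alamar Blue/10% Tween 80 (1:1) added for 24 h. Blue = no growth, pink = growth; MIC is lowest concentration preventing blue-to-pink change.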

Compound | MIC
COc1ccc(-c2cn3cc(C4=CCN(S(=O)(=O)C5CCCC5)CC4)ccc3n2)cc1OC | 25 µg/mL (≈ 53.5 µM)
COc1ccc(-c2cn3cc(C4=CCN(C(=O)C5CCCCC5)CC4)ccc3n2)cc1OC | 50 µg/mL (≈ 112 µM)
COc1ccc(-c2cn3cc(C4=CCN(C(=O)c5cccc(F)c5)CC4)ccc3n2)cc1OC | 50 µg/mL (≈ 109 µM)
COc1ccc(-c2cn3cc(C4=CCN(C(=O)C5CC5)CC4)ccc3n2)cc1OC | 50 µg/mL (≈ 124 µM)
COc1ccc(-c2cn3cc(C4=CCN(S(=O)(=O)c5ccc(C(F)(F)F)cc5)CC4)ccc3n2)cc1OC | 6.25 µg/mL (≈ 11.5 µM)
COc1ccc(-c2cn3cc(C4=CCN(S(=O)(=O)c5ccc(C)cc5)CC4)ccc3n2)cc1OC | 25 µg/mL (≈ 51.1 µM)
COc1ccc(-c2cn3cc(C4=CCN(C(=O)c5ccc(F)cc5)CC4)ccc3n2)cc1OC | 25 µg/mL (≈ 54.6 µM)
COc1ccc(-c2cn3cc(C4=CCN(S(=O)(=O)c5ccccc5)CC4)ccc3n2)cc1OC | 25 µg/mL (≈ 52.6 µM)
COc1ccc(-c2cn3cc(C4=CCN(C(=O)c5cocn5)CC4)ccc3n2)cc1OC | 50 µg/mL (≈ 116 µM)
COc1ccc(-c2cn3cc(C4=CCN(C(=O)c5cccc(C(F)(F)F)c5)CC4)ccc3n2)cc1OC | 12.5 µg/mL (≈ 24.6 µM)
COc1ccc(-c2cn3cc(C4=CCN(C(=O)c5ccco5)CC4)ccc3n2)cc1OC | 50 µg/mL (≈ 116 µM)
COc1ccc(-c2cn3cc(C4=CCN(S(=O)(=O)C5CC5)CC4)ccc3n2)cc1OC | 12.5 µg/mL (≈ 28.4 µM)
COc1ccc(-c2cn3cc(C4=CCN(S(=O)(=O)c5ccc(C(C)=O)cc5)CC4)ccc3n2)cc1OC | 6.25 µg/mL (≈ 12.1 µM)
COc1ccc(-c2cn3cc(C4=CCN(C(=O)c5ccccn5)CC4)ccc3n2)cc1OC | 100 µg/mL (≈ 227 µM)
COc1ccc(-c2cn3cc(C4=CCN(S(=O)(=O)c5ccc(Cl)s5)CC4)ccc3n2)cc1OC | 6.25 µg/mL (≈ 12.1 µM)
COc1ccc(-c2cn3cc(C4=CCN(C(=O)c5cccs5)CC4)ccc3n2)cc1OC | 25 µg/mL (≈ 56.1 µM)

Compound | MIC
COc1ccc(-c2cn3cc(C4=CCN(C(C)=O)CC4)ccc3n2)cc1OC | > 100 µg/mL
COc1ccc(-c2cn3cc(C4=CCN(S(=O)(=O)c5ccc(Cl)cc5)CC4)ccc3n2)cc1OC | 6.25 µg/mL (≈ 12.3 µM)
COc1ccc(-c2cn3cc(C4=CCN(C(=O)COCc5ccccc5)CC4)ccc3n2)cc1OC | 50 µg/mL (≈ 103 µM)
COc1ccc(-c2cn3cc(C4=CCN(S(=O)(=O)c5ccc(Br)cc5)CC4)ccc3n2)cc1OC | 6.25 µg/mL (≈ 11.3 µM)
COc1ccc(-c2cn3cc(C4=CCN(S(=O)(=O)c5ccc(C(C)(C)C)cc5)CC4)ccc3n2)cc1OC | 6.25 µg/mL (≈ 11.8 µM)
COc1ccc(-c2cn3cc(C4=CCN(S(=O)(=O)c5ccc(Br)s5)CC4)ccc3n2)cc1OC | 3.12 µg/mL (≈ 5.58 µM)
COc1ccc(-c2cn3cc(C4=CCN(S(=O)(=O)c5ccc(F)cc5)CC4)ccc3n2)cc1OC | 6.25 µg/mL (≈ 12.7 µM)
CCS(=O)(=O)N1CC=C(c2ccc3nc(-c4ccc(OC)c(OC)c4)cn3c2)CC1 | 12.5 µg/mL (≈ 29.2 µM)
CCCS(=O)(=O)N1CC=C(c2ccc3nc(-c4ccc(OC)c(OC)c4)cn3c2)CC1 | 12.5 µg/mL (≈ 28.3 µM)
COc1ccc(-c2cn3cc(C4=CCN(S(=O)(=O)C5CCCCC5)CC4)ccc3n2)cc1OC | 25 µg/mL (≈ 51.9 µM)
COc1ccc(-c2cn3cc(C4=CCN(S(=O)(=O)c5ccc([N+](=O)[O-])cc5)CC4)ccc3n2)cc1OC | 6.25 µg/mL (≈ 12 µM)
COc1ccc(-c2cn3cc(C4=CCN(C(=O)c5ccccc5F)CC4)ccc3n2)cc1OC | 6.25 µg/mL (≈ 13.7 µM)
COc1ccc(-c2cn3cc(C4=CCN(C(=O)C(C)(C)C)CC4)ccc3n2)cc1OC | 100 µg/mL (≈ 238 µM)
Nc1ccc(C(=O)O)c(O)c1 [AMINOSALICYLIC ACID] | 12.5 µg/mL (≈ 81.6 µM)
CC[C@@H](CO)NCCN[C@@H](CC)CO [ETHAMBUTOL] | 6.25 µg/mL (≈ 30.6 µM)
